m-calpain inh – blocks pig calpain II enzyme activity. purified calpain II, fluorogenic peptide substrate, 30 min. inhibition, % at 16 µM. hit rate 0.37% among 220,000. AID 1236;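 active = inhibition above about 50%, limit read from the data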
FXIIa inh – factor XIIa (human) inhibition. P00748. AID 800. purified FXIIa, Boc-QGR-AMC fluorogenic substrate, 2 h. inhibition, % at 5 µM. hit rate 0.3% among 220,000; in the data active = inhibition above about 40%;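 also: 0% = enzyme with no compound and 100% = blank without enzyme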
FXIa inh 1536 – inhibitors of human coagulation factor XIa; purified FXIa, Boc-Glu-Ala-Arg-AMC fluorogenic substrate; inhibition, % at 5 µM; P03951; hit rate 0.14% among 220,000; AID 798;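 active = inhibition of at least 40%; inactive = inhibition below 40%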;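 also: fluorescence of freed AMC excited at 355 nm; 0% = enzyme without compound and 100% = no enzyme blank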
thrombin 1536 – blocks human thrombin protease activity; alpha-thrombin, Boc-VPR-AMC fluorogenic substrate cleavage; inhibition, % at 5 µM; hit rate 0.26% among 220,000; AID 1046;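 active = inhibition at or above 40%; inactive = inhibition below 40%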;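 also: 0% = enzyme with no compound and 100% = wells without enzyme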
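System: Human alpha-thrombin protein | Medium: pH 7.5 Tris (50 mM) with NaCl 150 mM, Tween 20 0.05% | Times: Enzyme reaction carried out at room temperature | Detection: AMC fluorescence, 355/460 nm | Evaluation: Percent inhibition scaled between no-compound controls and no-enzyme blanks | Benchmarks: Enzyme without compound as high, wells lacking enzyme as low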
KLK5 inh – blocks human kallikrein 5 protease activity; Q9Y337; recombinant hK5, fluorogenic AMC substrate cleavage; inhibition, % at 5 µM; hit rate 0.59% among 210,000; AID 873;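 active = inhibition of 40% or more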;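 also: 0% = enzyme controls without compound and 100% = no-enzyme blanks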
The depositor's hits bear a star; . = no result given. Shown are actives, neighbours in structure and some others; about 1.4% of the full set was active somewhere.

SMILES	m-calpain inh	FXIIa inh	FXIa inh 1536	thrombin 1536	KLK5 inh
Cc1cc2ncn(S(=O)(=O)N3CCOCC3)c2cc1C	7	18	3	80*	47*
COc1c2ccccc2c(OC)c2ccccc12	-18	9	3	-7	3
COc1ccc(C(=O)c2cnc3cc4c(cc3c2C)OCO4)cc1	33	0	9	34	74*
CN(C)c1cccc(C(=O)OCC(=O)Nc2ccccc2Cl)c1	56*	10	-1	-6	-1
COC(=O)c1ccc(N2C(=O)C3CC(C)=C(C)CC3C2=O)cc1 (centres undefined)	59*	14	2	4	2
C=CCNc1ncnc2c1cnn2-c1ccc(C)cc1C	7	3	-5	-3	-8
Fc1ccc(CSc2nc3ccccc3[nH]2)c2ccccc12	59*	19	9	4	0
CCOC(=O)c1c(NC(=O)CSc2nnc(-c3cccnc3)o2)sc(C(C)=O)c1C	23	19	1	18	48*
CCCCOc1ccc(C(=O)N/C(=C\c2cccc([N+](=O)[O-])c2)C(=O)OCCC)cc1	14	14	3	-9	-3
Cc1c(C(=O)N2CCC(C(N)=O)CC2)sc(N)c1C#N	8	9	8	104*	107*
O=C(NCCCN1CCCC1=O)c1ccc2c(=O)n(-c3ccccc3F)c(=S)[nH]c2c1	-83	12	-1	-1	4
CC1CCN(CC(=O)Nc2ccc(S(=O)(=O)NC3CC3)cc2)CC1	5	5	-2	-3	0
O=C(O)c1cc(O)ccc1NC(=O)c1cccc2ccccc12	-7	4	0	-5	-2
CCC1CCCCN1C(=O)c1ccc(OC2CCN(C(=O)C3CC3)CC2)cc1 (centres undefined)	57*	15	12	1	.
O=C(NCc1ccccc1C(F)(F)F)C1CC(c2ccc(C(F)(F)F)cc2)=NO1 (centres undefined)	25	-3	-5	-9	-3
COc1ccc(CNC(=O)CCCn2nc([N+](=O)[O-])cc2C)cc1	60*	5	-3	-5	-2
CCOC(=O)c1cccc(NC(=O)CSc2nnc(-c3ccoc3C)n2CCOC)c1	21	48*	22	15	32
NC(=S)N/N=C/c1coc2c(ccc3ccccc32)c1=O	73*	12	9	-3	0
O=C(Nc1cccnc1)c1ccc(F)cc1	-7	4	-2	-3	-4
CCOC(=O)C1CCN(c2ccc(Cl)nn2)CC1	7	0	-1	3	-13
COc1cc(OC)cc(C(=O)NNC(=O)c2ccccc2Br)c1	18	1	-4	89*	31
COc1cc(/C=C(/C#N)C(=O)c2c(C)[nH]c3ccccc23)ccc1OCC#N	-6	25	22	14	42*
COc1cccc(NC(=S)NCCC(c2ccccc2)c2ccccc2)c1	56*	0	-15	41*	-20
CCCCOc1ccc(-c2ncc(N)cn2)cc1	-42	5	-3	-3	-3
Cc1ccccc1Cn1c(=O)n(CC2CCC(C(=O)NCCc3ccccc3)CC2)c(=O)c2ccccc21 (centres undefined)	66*	6	1	-8	-4
SMILES	m-calpain inh	FXIIa inh	FXIa inh 1536	thrombin 1536	KLK5 inh
Cc1ccc(NC2=NC3(CCCCC3)N=C(N)N2)c(C)c1	14	13	45*	2	37
COc1ccc(S(=O)(=O)NCc2cc(-c3ccccc3Cl)no2)cc1	26	6	-9	-21	-4
CCn1c(C)nc2cc(C(=O)NNC(=S)Nc3ccc(C)cc3)ccc21	2	51*	31	43*	17
Cn1c(CSCc2ccccc2Cl)n[nH]c1=S	34	6	0	-6	4
CN(CC1CCOCC1)C(=O)CC1C(=O)NCCN1CC1CCCCC1 (centres undefined)	-49	11	8	-5	-2
N#Cc1nc(-c2ccccc2F)oc1NCCc1ccccc1	-195	8	-3	-6	-3
Oc1ccc(/C=N/N2CCN(C3c4ccccc4-c4ccccc43)CC2)c(O)c1	24	26	48*	22	-2
COc1ccc(C(=O)Nc2ccc(Cl)cc2C(=O)NCc2ccco2)cc1OC	-43	0	-2	0	-13
COc1cc(CNc2nc(C)c([N+](=O)[O-])c(C)c2C#N)cc(OC)c1	66*	9	-5	-1	-3
CCCCCc1cc(=O)oc2c(C(CCN(CC)CC)c3ccc(N(C)C)cc3)c(OC)cc(OC)c12 (centres undefined)	0	9	2	2	3
